# Published values from different studies.
# Lines come from different studies, so protocols differ.
# Target: 3-phosphoinositide-dependent protein kinase 1 (PDPK1, Homo sapiens, UniProt O15530)
# One construct used (O15530 1-556): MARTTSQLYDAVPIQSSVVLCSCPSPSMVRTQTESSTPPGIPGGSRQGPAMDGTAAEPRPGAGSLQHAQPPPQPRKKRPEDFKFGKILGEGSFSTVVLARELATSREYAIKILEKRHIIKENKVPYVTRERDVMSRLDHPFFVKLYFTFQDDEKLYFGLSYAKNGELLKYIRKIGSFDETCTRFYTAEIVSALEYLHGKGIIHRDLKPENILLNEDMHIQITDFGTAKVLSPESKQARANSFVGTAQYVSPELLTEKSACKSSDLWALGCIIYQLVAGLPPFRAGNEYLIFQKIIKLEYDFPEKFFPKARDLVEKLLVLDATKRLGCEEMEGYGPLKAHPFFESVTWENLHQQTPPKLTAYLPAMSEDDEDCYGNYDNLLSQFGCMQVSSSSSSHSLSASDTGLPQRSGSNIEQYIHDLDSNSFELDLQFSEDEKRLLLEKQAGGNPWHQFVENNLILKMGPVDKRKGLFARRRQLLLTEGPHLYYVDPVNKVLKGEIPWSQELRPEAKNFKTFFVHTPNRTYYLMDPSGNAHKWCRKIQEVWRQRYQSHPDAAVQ
Compound,assay,setting,remaining binding [%]
O=C(NCC1CCOCC1)c1n[nH]cc1NC(=O)c1c(F)cccc1F,"binding, competition with immobilised ligand",1 µM,100
C[C@@H](c1ccc(-n2cnc3c(N)ncnc32)cc1)N1CCc2nn(C)c(Cc3ccccc3)c2C1=O,"binding, competition with immobilised ligand",0.1 µM,100
CC(C)(C)c1ccc(-c2nc(CBr)nn2-c2cccc(O)c2)cc1,"cell-free assay, competition with immobilised ligand",10 µM,89
CS(=O)(=O)NCC[C@H](NC(=O)c1cncc2c1cnn2-c1ccc(F)cc1)c1ccnc(S(C)(=O)=O)c1,"cell-free assay, competition with immobilised ligand",1 µM,100
N#Cc1ccccc1CSc1nnc2c(n1)[nH]c1ccccc12,"binding, competition with immobilised ligand",10 µM,91
Cc1cnn2ncc(-c3ccnc(N(C)C)n3)c2c1,binding,1 µM,100
Cc1ccc(NC(=O)c2ccc(CN3CCN(C)CC3)cc2)cc1Nc1nccc(-c2cccnc2)n1,"cell-free assay, competition with immobilised ligand",10 µM,100
C[C@@H]1CN(c2ccc3ncc(-c4ccc5[nH]nc(C6CC6)c5c4)n3n2)C[C@H](C)O1,"binding, competition with immobilised ligand",0.5 µM,100
CN(C)c1nccc(-c2cnn3ncccc23)n1,binding,1 µM,100
O=C(c1ccc(Nc2nccc(-c3cc4ccccc4s3)n2)cc1)N1CCC(N2CCCC2)CC1,"binding, competition with immobilised ligand",1 µM,100
O=C(Nc1cccnn1)N1CCC(=Cc2cccc(Oc3ccc(C(F)(F)F)cn3)c2)CC1,"cell-free assay, competition with immobilised ligand",1 µM,85
CCN(CC)Cc1cc(Nc2ccnc3cc(Cl)ccc23)ccc1O,"cell-free assay, competition with immobilised ligand",0.1 µM,100
COc1cnc(Nc2cccc(S(N)(=O)=O)c2)nc1N1CCN(c2ccccc2)CC1,"binding, competition with immobilised ligand",1 µM,100
CN(C)C(=O)Cn1cc(-c2nc([C@@](C)(c3ccc(-c4cnc(N)nc4)cc3)C3CC3)no2)cn1,"cell-free assay, competition with immobilised ligand",1 µM,99
CN1CC[C@H](c2c(O)cc(O)c3c(=O)cc(-c4ccccc4Cl)oc23)[C@H](O)C1,"cell-free assay, competition with immobilised ligand",0.1 µM,100
Cc1cnc(Nc2ccc(C(=O)N3CCC(N4CCCC4)CC3)cc2)nc1-c1cc2ccccc2s1,"binding, competition with immobilised ligand",1 µM,72
C=CC(=O)N1CCC(C(=O)NCC(=O)N2CCN(c3nc(-c4cnc(N)nc4C(F)F)nc(N4CCOCC4)n3)CC2)CC1,"binding, competition with immobilised ligand",1 µM,93
C[C@@H]1CCN(c2nccc(-c3cnn4ncccc34)n2)C1,binding,1 µM,89
O=C(Nc1cccnn1)N1CC(C/C=C/c2cncc(Oc3ccc(C(F)(F)F)cn3)n2)C1,"cell-free assay, competition with immobilised ligand",1 µM,97
Cc1nc(Nc2ncc(C(=O)Nc3c(C)cccc3Cl)s2)cc(N2CCN(CCO)CC2)n1,"cell-free assay, competition with immobilised ligand",0.1 µM,100
c1cncc(-c2cccc(Nc3nccc(NC4CCCCC4)n3)c2)c1,"binding, competition with immobilised ligand",10 µM,100
O=C(NCCCN1CCOCC1)c1ccc(Nc2nccc(-c3cc4ccccc4s3)n2)cc1,"binding, competition with immobilised ligand",1 µM,99
COc1cc2ncnc(Nc3ccc(F)c(Cl)c3)c2cc1OCCCN1CCOCC1,"cell-free assay, competition with immobilised ligand",0.1 µM,100
CCCCN(CCCC)C(=O)CN1C[C@@H](c2cc(OC)c3c(c2)OCO3)[C@H](C(=O)O)[C@H]1CC(C)(C)CCC,"cell-free assay, competition with immobilised ligand",1 µM,77.3
CCN(CC)CCNC(=O)c1c(C)[nH]c(/C=C2\C(=O)Nc3ccc(F)cc32)c1C,"cell-free assay, competition with immobilised ligand",10 µM,39
N[C@H]1CCN(c2nccc(-c3cnn4ncccc34)n2)C1,binding,1 µM,97
COc1ccc2cc(OCC3(C(=O)O)CN(C(=O)c4ccc(F)cc4)C3)ccc2c1,"cell-free assay, competition with immobilised ligand",1 µM,100
Cc1c(-c2ccccc2)oc2c(C(=O)OCCN3CCCCC3)cccc2c1=O,"cell-free assay, competition with immobilised ligand",10 µM,100
Cc1nc(Cc2cccc(C(F)(F)F)c2)sc1-c1ccc(C(N)=O)nc1,"cell-free assay, competition with immobilised ligand",1 µM,82
CN(C)c1nccc(-c2cnc3ncccn23)n1,binding,1 µM,100
CCN1CCN(Cc2ccc(C(=O)Nc3ccc(C)c(Oc4ccc5c(c4)CC(=O)N5)c3)cc2C(F)(F)F)CC1,"binding, competition with immobilised ligand",1 µM,100
CS(=O)(=O)CCNCc1ccc(-c2ccc3ncnc(Nc4ccc(OCc5cccc(F)c5)c(Cl)c4)c3c2)o1,"cell-free assay, competition with immobilised ligand",0.1 µM,100
COc1ccc2c(c1)O[C@H](c1ccc(OC)c(OC)c1)C[C@@H]2NC(=O)C1(c2ccc3c(c2)OC(F)(F)O3)CC1,"cell-free assay, competition with immobilised ligand",1 µM,100
CN(C)c1ncc(F)c(-c2cnn3ncccc23)n1,binding,1 µM,99
